Most compounds without a hit are left out; they make up all but 1.9% or so of the library.
PglD inh: inhibitors of Campylobacter jejuni PglD acetyltransferase; purified PglD enzyme, DTNB colorimetric CoA detection; 360,000 compounds, 0.098% hits; AID 602405; inhibition, % at 12.5 µM; in the data active = inhibition above about 16%, passing the limit was not always enough; inconclusive = no clear call, values can overlap the other calls
Rtt109 HAT inh: C. albicans Rtt109 histone acetyltransferase inhibition; Q5AAJ8; purified Rtt109/Vps75, ThioGlo CoA-SH fluorescence, 4 h; inhibition, % at 34.9 µM; 330,000 compounds, 0.16% hits; AID 540336;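 active = inhibition of at least 50% in every replicate; inconclusive = best replicate reaches 50% inhibition but some replicates fall short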
Target sequence (Q5AAJ8 whole entry, looked up): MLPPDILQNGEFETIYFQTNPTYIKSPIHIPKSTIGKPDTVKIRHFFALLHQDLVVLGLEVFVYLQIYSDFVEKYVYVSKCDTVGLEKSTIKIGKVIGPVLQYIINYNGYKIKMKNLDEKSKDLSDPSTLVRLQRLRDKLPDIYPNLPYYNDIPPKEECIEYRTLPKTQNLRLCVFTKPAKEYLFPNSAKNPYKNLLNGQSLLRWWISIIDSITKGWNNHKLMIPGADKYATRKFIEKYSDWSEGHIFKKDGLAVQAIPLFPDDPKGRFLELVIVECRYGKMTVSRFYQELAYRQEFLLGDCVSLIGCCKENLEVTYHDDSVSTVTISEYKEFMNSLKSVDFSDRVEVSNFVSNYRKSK
SR-BI DiI inh: mouse SR-BI HDL lipid transfer inhibition | 320,000 compounds, 0.96% hits | Q61009 | AID 488896 | inhibition, % at 12.5 µM | ldlA[mSR-BI] CHO cells, DiI-HDL uptake fluorescence, 3 h;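 active = mean replicate inhibition of at least 70% and a set share of replicates each scoring 70 or more; inconclusive = meets just one of the two criteria; inactive = fails both criteria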;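 also: 0% = median of neutral control wells and 100% = median of positive control wells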
N-glyco inh: blocks N-linked glycosylation in D54 reporter cells | D54 ERlucT glycosylation luciferase reporter, 24 h; percent of 100 nM tunicamycin response | reporter increase, % at 12.5 µM | 360,000 compounds, 0.23% hits | AID 588692;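 active = mean luciferase reporter signal, scaled so untreated is 0 and the glycosylation-blocking control 100, at or above a set limit in every replicate; inconclusive = mean reaches the limit but not every replicate does; inactive = mean below the limit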;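 also: luciferase carries N-glycosylation sites so blocking glycosylation raises the light; 0% = median of neutral control wells and 100% = median of 100 nM tunicamycin wells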
HIV Env fusion: inhibitors of HIV Env-mediated cell fusion; HeLa-JRFL Env/CEM21 cell fusion, luciferase; inhibition, % at 12.3 µM; 360,000 compounds, 1.1% hits;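 active = mean replicate inhibition score of at least 50 and every replicate individually at or above 50; inconclusive = only one of the two criteria met; inactive = mean below 50 and not all replicates reaching 50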;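 also: 0% = plate neutral controls and 100% = maraviroc near 300 nM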
SR-BI uptake up: SR-BI HDL lipid transfer activation; CHO ldlA[mSR-BI] cells, DiI-HDL uptake fluorescence, 3 h; 100 = double the neutral-control signal; activation, % at 12.5 µM; 320,000 compounds, 0.096% hits; AID 504775;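 active = mean replicate activation of at least 60% and every replicate at or above 60%; inconclusive = mean or all-replicate condition met, but not both; inactive = mean below 60% and not all replicates reaching 60%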;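 also: 0% = median plate neutral-control signal and 100% = twice that signal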
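material = CHO ldlA[mSR-BI] cells | medium = Ham's F12 with 0.5% BSA, HEPES 25 mM, pH 7.4 | reagent = fluorescent DiI-HDL, 10 µg/mL final | compound dosing = single-point compound dose | incubation = 3 h, 37 °C | measured by = bottom-read fluorescence, 550/595 nm | measure = HDL uptake via cellular fluorescence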
The depositor's hits bear a star; ? = inconclusive; . = no result shown; ! = not confirmed by another sample; [ ] = dose if it differs, or a comment.

SMILES	PglD inh	Rtt109 HAT inh	SR-BI DiI inh	N-glyco inh	HIV Env fusion	SR-BI uptake up
C/C(=N\Nc1nc2ccccc2[nH]1)c1ccccn1	2	3	-6	-13	65*	6
CO[C@@H]1CN(C)C(=O)c2ccc(NC(=O)C3CC3)cc2OC[C@H](C)N(C(=O)CN(C)C)C[C@H]1C	-3	.	.	.	.	.
COc1ccccc1NC(=O)c1ccc(NC(=O)COC(=O)CC(NC(=O)c2ccccc2Cl)c2ccccc2)cc1 (centres undefined)	.	-5	81*	0	14	-81
COc1ccc(NC(=O)N(C)C[C@H]2OCCCC[C@@H](C)Oc3ccc(NS(=O)(=O)c4c(C)noc4C)cc3C(=O)N([C@@H](C)CO)C[C@H]2C)cc1	-2	.	.	.	-16[16.7 µM]	.
CCOC(=O)Cc1csc(NC(=O)c2sc3nc4c(C)cc(C)cc4cc3c2N)n1	2	-7	80*	0	.	-80
O=C(Nc1ccc([N+](=O)[O-])cc1)Nc1nc(-c2ccc(Cl)s2)cs1	.	-6	84*	-15	?	-84
C[C@H](CO)N1C[C@H](C)[C@@H](CN(C)Cc2ccccc2)Oc2cc(C3=CCCCC3)ccc2S1(=O)=O	.	.	.	.	29[16.7 µM]	.
CC1(C)C2CCC(C2)C1(C)NC(=O)CNCC1CCCCC1 (centres undefined)	.	8	-17	-5	61*	17
C[C@H]1CCCCO[C@H](CN(C)C(=O)Nc2ccc(C(F)(F)F)cc2)[C@@H](C)CN([C@@H](C)CO)C(=O)c2cc(NC(=O)c3ccccc3)ccc2O1	0	.	.	.	75*[16.7 µM]	.
CC(C)n1ncc2c(C(=O)N3CCN(c4ccccc4)CC3)cc(-c3ccccc3)nc21	0	8	-1	-6	10	1
Cc1ccc(NC(=S)Nc2cccc3cnccc23)cc1	3	.	10	3	-2	-10
CCCCCCSc1cccc(-c2nc3ccc(Cl)cn3c2NCc2ccccc2)c1	1	-20	26	-4	72*!	-26
COc1ccc(NC(=O)Nc2ccc3c(c2)C(=O)N([C@@H](C)CO)C[C@H](C)[C@H](CN(C)C(=O)c2ccccc2)OCCCC[C@H](C)O3)cc1	0	.	.	.	56*[16.7 µM]	.
Cc1oc(-c2ccccc2F)nc1CS(=O)(=O)CC(=O)N1CCN(c2ccccc2)CC1	0	-6	42	2	60*	-42
C[C@@H]1CCCCO[C@H](CN(C)S(=O)(=O)c2ccccc2)[C@H](C)CN([C@H](C)CO)C(=O)c2cc(NC(=O)C3CCCCC3)ccc2O1	0	.	.	.	33[16.7 µM]	.
C/C(=N\NC(=O)c1ccncc1)c1cccc(NC(=O)c2ccc(C(C)(C)C)cc2)c1	4	0	78*	-7	-383	-78
C[C@@H]1CCCCO[C@H](CN(C)S(=O)(=O)c2ccccc2)[C@H](C)CN([C@H](C)CO)C(=O)c2cc(NS(C)(=O)=O)ccc2O1	-3	.	.	.	5[16.7 µM]	.
COc1ccc(OC)c(NC(=O)c2cc(-c3ccc(C)cc3O)n[nH]2)c1	6	2	66	1	-41	-66
CCOc1cccc(NC(=O)C2CC(=O)N(C)C(=Nc3ccccc3)S2)c1 (centres undefined)	.	-6	75*	3	.	-75
COc1ccc(S(=O)(=O)N(C)C[C@@H]2Oc3ccc(NC(=O)Cn4cnnn4)cc3C(=O)N([C@H](C)CO)C[C@@H]2C)cc1	-3	.	.	.	-6[16.7 µM]	.
Cc1c(Cl)cccc1N=Cc1ccc([N+](=O)[O-])s1	3	12	-19	35*	-292	19
COc1ccc(CN(C)C[C@@H]2OCCCC[C@@H](C)Oc3ccc(NC(=O)Nc4ccc(C(F)(F)F)cc4)cc3C(=O)N([C@@H](C)CO)C[C@H]2C)cc1	-2	.	.	.	58*[16.7 µM]	.
COc1ccc([C@@H]2[C@@H]3C(=O)N(C(C)(C)C)C(=O)[C@@H]3[C@]3(C)C(=O)N(c4cccc(Br)c4)C(=O)N23)cc1	3	15	-3	-1	.	3
CN(C)CC(=O)Nc1ccc2c(c1)[C@H]1C[C@@H](CC(=O)N3CCc4ccccc4C3)O[C@H](CO)[C@H]1O2	-2	.	.	.	11[16.7 µM]	.
CC1CCN(C(=O)COc2ccc(S(=O)(=O)N3CCCC3)cc2)CC1	1	-6	.	0	10	.
SMILES	PglD inh	Rtt109 HAT inh	SR-BI DiI inh	N-glyco inh	HIV Env fusion	SR-BI uptake up
O=C(Nc1cccc(C(F)(F)F)c1)N1CCC(c2nc(-c3ccc(F)cc3)no2)CC1	0	-2	7	-3	69*	-7
COc1ccc(C(=O)N=c2sc3c(C)ccc(OC)c3n2C)cc1	1	-3	77*	-10	-97	-77
CCOc1ccc(-n2c(SCC(=O)N3CCc4ccccc43)nnc2-c2c[nH]c3ccccc23)cc1	0	9	-46	-2	-9	46
CCn1c(=O)[nH]c2cc(C(=O)Nc3cc(C)cc(C)c3)ccc2c1=O	.	11	72*	3	-17	-72
CN1C(=O)c2cc(NC(=O)c3ccc(Cl)cc3)ccc2OC[C@H]2O[C@@H](CC(=O)O)CC[C@@H]21	0	.	.	.	-15[16.7 µM]	.
Cc1[nH]c2ccc(-c3nnc(SCC(=O)c4ccc(F)cc4)o3)cc2c1C	5	4	2	-3	.	-2
COc1ccccc1CNC(=O)C[C@@H]1CC[C@H]2[C@@H](COC[C@@H](O)CN2C(=O)Nc2ccc(Cl)cc2)O1	2	.	.	.	.	.
Cc1ccccc1S(=O)(=O)N1C[C@@H](O)COC[C@H]2O[C@@H](CC(=O)NCc3ccccc3Cl)CC[C@@H]21	3	.	.	.	9[16.7 µM]	.
O=C(C[C@@H]1CC[C@H](NC(=O)c2cccnc2)[C@H](CO)O1)NCc1ccncn1	1	.	.	.	0[16.7 µM]	.
Nc1ccc(Nc2nc(-c3cccs3)cs2)cc1	.	5	100*	-8	-70	-100
CCOC(=O)N=Nc1c2ccccc2c2nc3no[nH]c3nc12	-1	2	20	-17	76*	-20
Cc1cc(Cl)c(S(=O)(=O)N2CCCC2)cc1OCC(=O)NC1CCCCC1	1	-2	7	-7	78*	-7
Cc1ccc2nc3sc(C(=O)N4CCOCC4)c(N)c3cc2c1	4	-22	10	-19	74*	-10
Cc1nc2ccccc2n1S(=O)(=O)c1ccc(Br)cc1	.	9	-65	1	5	65*
C[C@@H]1CN([C@@H](C)CO)C(=O)Cc2cc(NS(C)(=O)=O)ccc2O[C@@H]1CN(C)Cc1ccncc1	13	.	.	.	-6[16.7 µM]	.
